Calls of active or inactive are those of the source. No cut-off for these calls is given here.
How the values were obtained:
[1] = biological target: T1, Dual specificity mitogen-activated protein kinase kinase; MEK1/2 (Homo sapiens, UniProt P36507+Q02750); assay: Inhibition of MEK1/2 in human HT-29 cells assessed as reduction in cell proliferation after 72 hrs by CellTiter-Glo assay; format: cell-based
Outline: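 HT-29 cells were plated at 2,000/well in DMEM or RPMI with 10% FBS and left overnight at 37°C, 5% CO2. Medium was replaced with compound at 3-fold dilutions from 3.3 µM to 4.5 nM. After 72 h, viability was read by CellTiter-Glo luminescence and IC50 calculated.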

[2] = biological target: T1, Dual specificity mitogen-activated protein kinase kinase; MEK1/2; assay: Inhibition of MEK1/2 in HEK293 cells assessed as reduction in ERK1/2 phosphorylation at 0.001 to 1 uM after 24 hrs by immunoblot method; format: cell-based
Outline: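 HEK-293 cells were grown in DMEM with 10% FBS, seeded at 5.0×10^5 per well and grown 24 h. After rinsing, they were exposed 24 h to serial dilutions from 1 to 0.001 µM final, or to Cremophor EL/saline vehicle. Cells were then washed with PBS, extracted and immunoblotted for phospho- and total ERK1/2.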

Mus musculus [3] = assay: In vivo inhibition of MEK1/2 in LmnaH222P/H222P mouse model of cardiomyopathy assessed as reduction in ERK1/2 phosphorylation in heart at 3 to 6 mg/kg/day, po administered 6 days per week via gavage starting from 14 weeks of age up to 20 weeks of age by immunoblot method; format: functional, organism-based
Outline: (§1)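 Heart, liver and quadriceps from male mutant mice gavaged 3 or 6 mg/kg/day (weeks 14–20) were homogenized for protein. Proteins were run on SDS-PAGE, transferred to nitrocellulose and probed for phospho- and total ERK1/2 with HRP secondaries and chemiluminescence. Scanned blots were quantified as the pERK1/2 to total ERK1/2 ratio; n = 3, means ± SE.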

Mus musculus [4] = assay: In vivo inhibition of MEK1/2 in LmnaH222P/H222P mouse model of cardiomyopathy assessed as reduction in ERK1/2 phosphorylation in liver at 3 to 6 mg/kg/day, po administered 6 days per week via gavage starting from 14 weeks of age up to 20 weeks of age by immunoblot method; format: functional, organism-based; outline: as §1
Mus musculus [5] = assay: In vivo inhibition of MEK1/2 in LmnaH222P/H222P mouse model of cardiomyopathy assessed as reduction in ERK1/2 phosphorylation in quadriceps muscle at 6 mg/kg/day, po administered 6 days per week via gavage starting from 14 weeks of age up to 20 weeks of age by immunoblot method; format: functional, organism-based; outline: as §1
[6] = (§2) Cardioprotective activity in LmnaH222P/H222P mouse model of cardiomyopathy assessed as left ventricular end diastolic diameter at 3 mg/kg/day, po administered 6 days per week via gavage starting from 14 weeks of age up to 20 weeks of age by echocardiographic method (reference value: 3.96 +/- 0.08 millimeter); format: functional, organism-based; conditions: Heart
[7] = as §2, with “at 6” for “at 3”; format: functional, organism-based; conditions: Heart
[8] = as §2, with “systolic” for “diastolic”, “3.32” for “3.96”, “0.1” for “0.08”; format: functional, organism-based; conditions: Heart
[9] = as §2, with “systolic” for “diastolic”, “6” for “3”, “3.32” for “3.96”, “0.1” for “0.08”; format: functional, organism-based; conditions: Heart
[10] = Cardioprotective activity in LmnaH222P/H222P mouse model of cardiomyopathy assessed as left ventricular fractional shortening at 3 mg/kg/day, po administered 6 days per week via gavage starting from 14 weeks of age up to 20 weeks of age by echocardiographic method (reference value: 16.36 +/- 1.08%); format: functional, organism-based; conditions: Heart
[11] = Cardioprotective activity in LmnaH222P/H222P mouse model of cardiomyopathy assessed as left ventricular fractional shortening at 6 mg/kg/day, po administered 6 days per week via gavage starting from 14 weeks of age up to 20 weeks of age by echocardiographic method (reference value: 16.36 +/- 1.08%); format: functional, organism-based; conditions: Heart
[12] = Cardioprotective activity in LmnaH222P/H222P mouse model of cardiomyopathy assessed as heart rate at 3 mg/kg/day, po administered 6 days per week via gavage starting from 14 weeks of age up to 20 weeks of age by echocardiographic method (reference value: 502.73 +/- 0.46 bpm); format: functional, organism-based
[13] = Cardioprotective activity in LmnaH222P/H222P mouse model of cardiomyopathy assessed as heart rate at 6 mg/kg/day, po administered 6 days per week via gavage starting from 14 weeks of age up to 20 weeks of age by echocardiographic method (reference value: 502.73 +/- 0.46 bpm); format: functional, organism-based
[14] = Cardioprotective activity in LmnaH222P/H222P mouse model of cardiomyopathy assessed as reduction in Nppa mRNA expression in heart at 3 to 6 mg/kg/day, po administered 6 days per week via gavage starting from 14 weeks of age up to 20 weeks of age by qRT-PCR method relative to placebo treated control; format: functional, organism-based
Outline: (§3)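 Hearts from male Lmna H222P/H222P mice gavaged 6 days/week, weeks 14–20, with vehicle or 3 or 6 mg/kg/day. Real-time RT-PCR with SYBR green and 200 nM of each primer; 95°C 2 min, then 50 cycles of 95°C 30 s and 62°C 30 s. ΔΔCT method normalized to Gapdh; fold change versus placebo (n = 5, 5, 6).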

[15] = Cardioprotective activity in LmnaH222P/H222P mouse model of cardiomyopathy assessed as reduction in Myl7 mRNA expression in heart at 6 mg/kg/day, po administered 6 days per week via gavage starting from 14 weeks of age up to 20 weeks of age by qRT-PCR method relative to placebo treated control; format: functional, organism-based; outline: as §3
[16] = Cardioprotective activity in LmnaH222P/H222P mouse model of cardiomyopathy assessed as reduction in myocardial fibrosis administered 6 days per week via oral gavage starting from 14 weeks of age up to 20 weeks of age by masson trichrome staining based assay; format: functional, tissue-based; conditions: Heart
Outline: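 Left ventricles from male mutant mice dosed 3 or 6 mg/kg/day by gavage (weeks 14–20) were fixed in 4% formaldehyde for 48 h, paraffin-embedded, cut at 5 μm and stained with Masson trichrome. Graded 0–4 for vacuolation and fibrosis: 0–2 no fibrosis with none, mild or moderate vacuolation; 3 mild fibrosis; 4 severe fibrosis. n = 5, 5, 6.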

Mus musculus [17] = assay: (§4) In vivo inhibition of MEK1/2 in LmnaH222P/H222P mouse model of cardiomyopathy assessed as reduction in ERK1/2 activation-mediated muscular dystrophy by measuring inhibition of serum creatine phosphokinase activity at 6 mg/kg/day, po administered 6 days per week via gavage starting from 14 weeks of age up to 20 weeks of age; format: functional, organism-based
Outline: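 Serum from male Lmna H222P/H222P mice gavaged with vehicle or 3 or 6 mg/kg/day from 14 to 20 weeks of age was assayed for creatine phosphokinase activity. Means ± SE, n = 10 per group.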

Mus musculus [18] = assay: as §4, with “increase in forelimb grip fatigue index” for “inhibition of serum creatine phosphokinase activity”; format: functional, organism-based
Outline: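 Forelimb grip strength was tested by an investigator blind to treatment on two consecutive days and normalized to body mass. Fatigue index = (C+D)/(A+B), where A–D are sums of pulls 1–3, 4–6, 10–12 and 13–15; a value of 1 means no fatigue. Mice were gavaged from weeks 14–20; n = 7 placebo, 6 treated.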

T1 sequence (P36507 whole entry, looked up): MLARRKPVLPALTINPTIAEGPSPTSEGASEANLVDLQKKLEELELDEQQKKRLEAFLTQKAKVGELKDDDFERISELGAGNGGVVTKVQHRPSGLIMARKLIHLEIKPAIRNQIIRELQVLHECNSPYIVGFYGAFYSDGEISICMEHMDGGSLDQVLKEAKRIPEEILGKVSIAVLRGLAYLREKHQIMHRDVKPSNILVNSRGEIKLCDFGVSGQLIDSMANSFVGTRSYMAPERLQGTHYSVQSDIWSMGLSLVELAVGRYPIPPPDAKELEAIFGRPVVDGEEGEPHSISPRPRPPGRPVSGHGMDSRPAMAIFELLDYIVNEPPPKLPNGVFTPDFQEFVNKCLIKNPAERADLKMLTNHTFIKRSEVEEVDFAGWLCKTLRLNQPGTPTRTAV
T1 sequence (Q02750 whole entry, looked up): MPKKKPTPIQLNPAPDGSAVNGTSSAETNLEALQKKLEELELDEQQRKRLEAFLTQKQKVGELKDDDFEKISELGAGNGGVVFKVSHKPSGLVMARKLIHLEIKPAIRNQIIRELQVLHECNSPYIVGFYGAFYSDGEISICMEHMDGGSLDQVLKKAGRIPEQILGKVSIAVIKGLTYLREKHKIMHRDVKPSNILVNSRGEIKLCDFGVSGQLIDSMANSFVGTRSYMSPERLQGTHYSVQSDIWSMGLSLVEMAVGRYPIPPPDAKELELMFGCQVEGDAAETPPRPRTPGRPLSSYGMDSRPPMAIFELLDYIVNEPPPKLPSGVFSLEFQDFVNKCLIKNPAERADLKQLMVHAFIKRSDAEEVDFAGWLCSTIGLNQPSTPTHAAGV

SMILES	IC50 [1] [nM]	inhibition [2]	inhibition (Mus musculus [3])	inhibition (Mus musculus [4])	inhibition (Mus musculus [5])	Activity [6] [mm]	Activity [7] [mm]	Activity [8] [mm]	Activity [9] [mm]	Activity [10] [%]	Activity [11] [%]	Activity [12] [bpm]	Activity [13] [bpm]	Activity [14]	Activity [15]	Activity [16]	inhibition (Mus musculus [17])	inhibition (Mus musculus [18])
O=S1(=O)Nc2c(cc(F)c(F)c2Nc2ccc(I)cc2F)OCC(O)C(O)CC12CC2 (single isomer, unassigned; form 2)	400																	
O=S1(=O)Nc2c(cc(F)c(F)c2Nc2ccc(I)cc2F)OCC(O)C(O)CC12CC2 (single isomer, unassigned; form 1)		Active	Active	Active	Active	4	3.77	3.24	3.02	19.4	20.6	504	502	Active	Active	Dose-dependent effect	Active	Active

From ChEMBL document CHEMBL3875205, “Macrocyclic MEK1/2 inhibitor with efficacy in a mouse model of cardiomyopathy caused by lamin A/C gene mutation” (Bioorg Med Chem, 2017)
